Consider 22 molecules from ChEMBL document CHEMBL1125379, “Binding of phenylalkylamine derivatives at 5-HT1C and 5-HT2 serotonin receptors: evidence for a lack of selectivity” (J Med Chem, 1992).

The target of assay [1] is T1, 5-hydroxytryptamine receptor 2C (Rattus norvegicus, UniProt P08909).
T1 sequence (P08909 whole entry): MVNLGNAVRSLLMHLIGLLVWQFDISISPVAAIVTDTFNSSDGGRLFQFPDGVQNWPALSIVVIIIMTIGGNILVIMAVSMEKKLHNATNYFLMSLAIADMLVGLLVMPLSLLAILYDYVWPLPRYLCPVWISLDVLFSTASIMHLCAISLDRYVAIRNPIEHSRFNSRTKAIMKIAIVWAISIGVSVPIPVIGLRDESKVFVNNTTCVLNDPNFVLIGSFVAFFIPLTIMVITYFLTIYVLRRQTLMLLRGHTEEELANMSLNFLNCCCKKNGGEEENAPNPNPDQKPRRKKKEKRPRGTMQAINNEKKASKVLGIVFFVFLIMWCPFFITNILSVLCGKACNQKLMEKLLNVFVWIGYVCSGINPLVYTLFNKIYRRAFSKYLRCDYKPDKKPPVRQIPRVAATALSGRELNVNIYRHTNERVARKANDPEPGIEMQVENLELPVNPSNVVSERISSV
Put plainly: Binding affinity towards 5-hydroxytryptamine 1C receptor from frontal cortical regions of male Sprague-Dawley rat homogenates, using [3H]mesulergine as radioligand. In a few lines: (§1)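 Male Sprague–Dawley rat frontal cortex membranes were washed in Tris/EDTA/MgCl2 pH 7.4 with a 37 °C preincubation and resuspended with ascorbate and pargyline. Each tube held 10 mg wet tissue, 1 nM [3H]mesulergine and 100 nM spiperone to block 5-HT2 sites. Nonspecific binding was set with 1 μM mianserin. Tubes were incubated 15 min at 37 °C, in triplicate, then filtered. Ki = IC50/(1+D*/KD*).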

Assay [2] concerns the target T2, Serotonin 2 (5-HT2) receptor (Rattus norvegicus, UniProt P30994+P08909+P14842). Put plainly: Binding affinity towards 5-hydroxytryptamine 2 receptor from frontal cortical regions of male Sprague-Dawley rat homogenates, using [3H]ketanserin as radioligand. The procedure, abridged:
(§2)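 Male Sprague–Dawley rat frontal cortex membranes were washed in 50 mM Tris, 0.5 mM EDTA, 10 mM MgCl2, pH 7.4, and resuspended with 0.1% ascorbate and 10^-6 M pargyline. Each tube held 5 mg wet tissue and 0.4 nM [3H]ketanserin. Nonspecific binding was set with 1.0 μM cinanserin. Tubes were incubated 15 min at 37 °C, in triplicate, then filtered on PEI-soaked glass fiber. Ki came from IC50 via Cheng–Prusoff, using the saturation KD.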

Assay [3] deals with Serotonin 2 (5-HT2) receptor (Rattus norvegicus) (UniProt P30994+P08909+P14842). The assay is described as follows: 5-HT1C selectivity was defined as the ratio between Ki(5-HT2)/Ki(5-HT1C). It counts as protein assay. The procedure, abridged: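 Ratio of Ki values from rat frontal cortex competition assays. For 5-HT2: 0.4 nM [3H]ketanserin, with 1 μM cinanserin nonspecific. For 5-HT1C: 1 nM [3H]mesulergine plus 100 nM spiperone, with 1 μM mianserin nonspecific. Both were run 15 min at 37 °C in triplicate. Ki = IC50/(1+D*/KD*).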
Serotonin 2 (5-HT2) receptor (Rattus norvegicus), sequence (P14842 whole entry, looked up, one chain of several): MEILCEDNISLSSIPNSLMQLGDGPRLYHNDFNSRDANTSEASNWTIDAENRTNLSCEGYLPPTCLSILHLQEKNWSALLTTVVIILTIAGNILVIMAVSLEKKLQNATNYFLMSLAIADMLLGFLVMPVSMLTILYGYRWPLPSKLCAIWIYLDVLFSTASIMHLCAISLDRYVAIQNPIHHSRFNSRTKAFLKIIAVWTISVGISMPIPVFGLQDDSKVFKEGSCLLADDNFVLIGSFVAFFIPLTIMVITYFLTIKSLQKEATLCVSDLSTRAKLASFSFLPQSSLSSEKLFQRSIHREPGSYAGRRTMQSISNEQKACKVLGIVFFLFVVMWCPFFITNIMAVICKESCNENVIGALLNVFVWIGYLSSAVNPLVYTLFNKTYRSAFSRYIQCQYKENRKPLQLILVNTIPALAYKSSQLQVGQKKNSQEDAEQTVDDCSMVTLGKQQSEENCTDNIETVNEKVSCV
Serotonin 2 (5-HT2) receptor (Rattus norvegicus), sequence (P30994 whole entry, looked up, one chain of several): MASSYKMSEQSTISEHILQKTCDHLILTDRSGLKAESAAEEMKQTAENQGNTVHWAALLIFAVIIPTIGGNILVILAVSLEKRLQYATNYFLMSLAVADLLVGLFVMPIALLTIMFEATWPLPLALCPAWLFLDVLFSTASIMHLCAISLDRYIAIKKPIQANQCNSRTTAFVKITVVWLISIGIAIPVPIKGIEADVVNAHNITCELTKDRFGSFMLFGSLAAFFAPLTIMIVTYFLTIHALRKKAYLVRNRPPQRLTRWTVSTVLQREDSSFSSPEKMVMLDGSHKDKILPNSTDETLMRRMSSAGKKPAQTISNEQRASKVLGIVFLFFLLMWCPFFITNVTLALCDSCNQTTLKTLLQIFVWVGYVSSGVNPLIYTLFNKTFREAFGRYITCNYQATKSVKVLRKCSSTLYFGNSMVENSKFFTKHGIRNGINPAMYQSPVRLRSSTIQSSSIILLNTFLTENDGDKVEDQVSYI

Assay [4] addresses T1, 5-hydroxytryptamine receptor 2C. The assay is described as follows: Compound was tested for binding affinity towards 5-hydroxytryptamine 1C receptor from frontal cortical regions of male Sprague-Dawley rat homogenates, using [3H]mesulergine as radioligand. The procedure, abridged:
as §1

Assay [5] concerns the target T2, Serotonin 2 (5-HT2) receptor. The assay is described as follows: Compound was tested for binding affinity towards 5-hydroxytryptamine 2 (5-hydroxytryptamine-2) receptor from frontal cortical regions of male Sprague-Dawley rat homogenates, using [3H]-ketanserin as radioligand. The procedure, abridged:
as §2

As a reminder, the Ki is a measure of affinity in units of concentration, obtained from inhibition or displacement.

The structures appear in SMILES notation.

With `COc1cc(C)ccc1CCN`, the Ki is 110 nM in assay [1] and 825 nM in assay [2]. The Selectivity in assay [3] was determined as 7.

As for `COc1ccc(CC(C)N)c(OC)c1` (stereo unspecified), the Ki is 4480 nM in assay [1] and over 10000 nM in assay [2]. Moreover, the Selectivity in assay [3] is over 2.

`CCCCc1cc(OC)c(CC(C)N)cc1OC` (stereo unspecified) showed a Ki in assay [1] of 26 nM. For the same molecule, the Selectivity in assay [3] was 2.

On to `CC(N)Cc1ccc(OC(=O)c2ccccc2)cc1` (stereo unspecified), for which, in assay [4], the affinity, expressed as Ki, was 1210 nM.

As to `COc1ccc(OC)c(CC(C)N)c1` (stereo unspecified), the affinity in assay [1], expressed as Ki, was 1220 nM.

For `CCCc1cc(OC)c(CC(C)N)cc1OC` (stereo unspecified), the Ki in assay [1] was 14 nM. Further, in assay [3], the Selectivity was determined as 5.

`COc1cc(Br)ccc1CCN`: the Ki in assay [1] was found to be 220 nM; in assay [2] it was 1030 nM. Also, the Selectivity in assay [3] was determined as 5.

As to `COc1cc(C)ccc1CC(C)N` (stereo unspecified), the Ki in assay [1] is 610 nM; in assay [2], 1435 nM. In addition, in assay [3], the Selectivity is 2.

On to `COc1cc(Br)ccc1CC(C)N` (stereo unspecified), for which the values for the Ki in assay [1] and in assay [2] were 100 nM and 830 nM, respectively. The Selectivity in assay [3] came to 8.

On to `CCCc1ccc(CC(C)N)cc1` (stereo unspecified), for which the Ki was found to be 1250 nM in assay [4] and 2345 nM in assay [5]. Moreover, the Selectivity in assay [3] came to 2.

In the case of `Cc1ccc(CC(C)N)cc1` (stereo unspecified), the Ki in assay [4] and in assay [5] was over 10000 nM in each case.

Take `COc1cccc(Br)c1CC(C)N` (stereo unspecified): the Ki in assay [1] is 1560 nM; in assay [2] it was over 10000 nM. In addition, the Selectivity in assay [3] was over 6.

With `COc1cc(I)ccc1CC(C)N` (stereo unspecified), the values for the Ki in assay [1] and in assay [2] were 130 nM and 580 nM, respectively. For the same molecule, the Selectivity in assay [3] worked out at 5.

The molecule `COc1cc(CC(C)N)c(OC)cc1I` (stereo unspecified) displayed a Ki in assay [1] of 30 nM. Further, in assay [3], the Selectivity was 0.6.

Take `CCCc1ccc(CC(C)NC)cc1` (stereo unspecified): the results for the Ki in assay [1] and in assay [2] were 1930 nM and 2525 nM, respectively. In addition, the Selectivity in assay [3] was 1.

For the molecule `CCCOC(=O)c1cc(OC)c(CC(C)N)cc1OC` (stereo unspecified), in assay [1], the Ki was over 10000 nM. The Selectivity in assay [3] is under 1.

For the molecule `CCCNC(C)Cc1cc(OC)c(Br)cc1OC` (stereo unspecified), the results for the Ki in assay [1] and in assay [2] were over 10000 nM and 2460 nM, respectively. The Selectivity in assay [3] is under 1.

On to `CC(N)Cc1ccc(Br)cc1` (stereo unspecified), for which, in assay [1], affinity was put at a Ki of 1480 nM.

`CNC(C)Cc1cc(OC)c(Br)cc1OC` (stereo unspecified): the Ki was found to be 98 nM in assay [1] and 80 nM in assay [2]. Moreover, in assay [3], the Selectivity turned out to be 1.

In turn, `CNC(C)Cc1ccc(C)cc1OC` (stereo unspecified) yielded a Ki in assay [1] of 1480 nM.

On to `CCOc1ccc(CC(C)N)cc1` (stereo unspecified), for which the Ki in assay [4] and in assay [2] was over 10000 nM each time.

Molecule `CCOc1cc(OC)c(CC(C)N)cc1OC` (stereo unspecified) showed a Ki in assay [1] of 2300 nM. Besides, the Selectivity in assay [3] stood at 1.
